target: T1, C-X-C chemokine receptor type 4 (Homo sapiens, UniProt P61073); assay: Displacement of [125I]-CXCL12 from HA-tagged human recombinant CXCR4 expressed in HEK293 cells incubated for 1 hr by gamma-radiation counting analysis; assay type: cell-based; conditions: not given
T1 sequence (P61073 whole entry): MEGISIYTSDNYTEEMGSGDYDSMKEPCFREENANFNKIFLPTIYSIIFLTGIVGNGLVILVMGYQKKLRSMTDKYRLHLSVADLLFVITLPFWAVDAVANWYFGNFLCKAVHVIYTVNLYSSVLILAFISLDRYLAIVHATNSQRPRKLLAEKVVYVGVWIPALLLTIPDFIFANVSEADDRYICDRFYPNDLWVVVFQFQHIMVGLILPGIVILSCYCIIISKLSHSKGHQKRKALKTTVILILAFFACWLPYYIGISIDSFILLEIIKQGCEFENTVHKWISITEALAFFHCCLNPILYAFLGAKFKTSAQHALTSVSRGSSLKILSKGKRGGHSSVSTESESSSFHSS

SMILES | IC50 [nM]
CC(C)C[C@H](NC(=O)[C@H](CO)NC(=O)[C@@H](NC(=O)[C@@H]1CCCN1)C(C)C)C(=O)N[C@@H](CO)C(=O)N[C@@H](Cc1ccc(O)cc1)C(=O)N[C@@H](CCCNC(=N)N)C(=O)N[C@@H](CO)C(=O)N[C@@H](C)C(=O)NCCCC[C@H](NC(=O)[C@@H]1CSSC[C@H](NC(=O)[C@H](Cc2ccc3ccccc3c2)NC(=O)[C@H](CCCNC(=N)N)NC(=O)[C@@H](N)CCCNC(=N)N)C(=O)N[C@@H](Cc2ccc(O)cc2)C(=O)N[C@@H](CCCNC(=N)N)C(=O)N[C@@H](CCCCN)C(=O)N[C@H](CCCCN)C(=O)N2CCC[C@H]2C(=O)N[C@@H](Cc2ccc(O)cc2)C(=O)N[C@@H](CCCNC(=N)N)C(=O)N[C@@H](CCCNC(=N)N)C(=O)N1)C(=O)O | 548
CC(C)C[C@H](NC(=O)[C@H](CO)NC(=O)[C@@H](NC(=O)[C@@H]1CCCN1C(=O)[C@@H](N)CCCCN)C(C)C)C(=O)N[C@@H](CO)C(=O)N[C@@H](Cc1ccc(O)cc1)C(=O)NCCOCCOCCOCCC(=O)NCCCC[C@H](NC(=O)[C@@H]1CSSC[C@H](NC(=O)[C@H](Cc2ccc3ccccc3c2)NC(=O)[C@H](CCCNC(=N)N)NC(=O)[C@@H](N)CCCNC(=N)N)C(=O)N[C@@H](Cc2ccc(O)cc2)C(=O)N[C@@H](CCCNC(=N)N)C(=O)N[C@@H](CCCCN)C(=O)N[C@H](CCCCN)C(=O)N2CCC[C@H]2C(=O)N[C@@H](Cc2ccc(O)cc2)C(=O)N[C@@H](CCCNC(=N)N)C(=O)N[C@@H](CCCNC(=N)N)C(=O)N1)C(=O)O | 437
CC(C)C[C@H](NC(=O)[C@H](CO)NC(=O)[C@@H](NC(=O)[C@@H]1CCCN1C(=O)[C@@H](N)CCCCN)C(C)C)C(=O)N[C@@H](CO)C(=O)N[C@@H](C)C(=O)N[C@@H](CCCNC(=N)N)C(=O)N[C@@H](CO)C(=O)N[C@@H](C)C(=O)NCCCC[C@H](NC(=O)[C@@H]1CSSC[C@H](NC(=O)[C@H](Cc2ccc3ccccc3c2)NC(=O)[C@H](CCCNC(=N)N)NC(=O)[C@@H](N)CCCNC(=N)N)C(=O)N[C@@H](Cc2ccc(O)cc2)C(=O)N[C@@H](CCCNC(=N)N)C(=O)N[C@@H](CCCCN)C(=O)N[C@H](CCCCN)C(=O)N2CCC[C@H]2C(=O)N[C@@H](Cc2ccc(O)cc2)C(=O)N[C@@H](CCCNC(=N)N)C(=O)N[C@@H](CCCNC(=N)N)C(=O)N1)C(=O)O | 230
CC(C)C[C@H](NC(=O)[C@H](CO)NC(=O)[C@@H](NC(=O)[C@@H]1CCCN1C(=O)[C@H](C)N)C(C)C)C(=O)N[C@@H](CO)C(=O)N[C@@H](Cc1ccc(O)cc1)C(=O)N[C@@H](CCCNC(=N)N)C(=O)N[C@@H](CO)C(=O)N[C@@H](C)C(=O)NCCCC[C@H](NC(=O)[C@@H]1CSSC[C@H](NC(=O)[C@H](Cc2ccc3ccccc3c2)NC(=O)[C@H](CCCNC(=N)N)NC(=O)[C@@H](N)CCCNC(=N)N)C(=O)N[C@@H](Cc2ccc(O)cc2)C(=O)N[C@@H](CCCNC(=N)N)C(=O)N[C@@H](CCCCN)C(=O)N[C@H](CCCCN)C(=O)N2CCC[C@H]2C(=O)N[C@@H](Cc2ccc(O)cc2)C(=O)N[C@@H](CCCNC(=N)N)C(=O)N[C@@H](CCCNC(=N)N)C(=O)N1)C(=O)O | 282
CC(C)C[C@H](NC(=O)[C@H](CO)NC(=O)[C@H](Cc1ccccc1)N(C)C(=O)[C@@H]1CCCN1C(=O)[C@@H](N)CCCCN)C(=O)N[C@@H](CO)C(=O)N[C@@H](Cc1ccc(O)cc1)C(=O)N[C@@H](CCCNC(=N)N)C(=O)N[C@@H](CO)C(=O)N[C@@H](C)C(=O)NCCCC[C@H](NC(=O)[C@@H]1CSSC[C@H](NC(=O)[C@H](Cc2ccc3ccccc3c2)NC(=O)[C@H](CCCNC(=N)N)NC(=O)[C@@H](N)CCCNC(=N)N)C(=O)N[C@@H](Cc2ccc(O)cc2)C(=O)N[C@@H](CCCNC(=N)N)C(=O)N[C@@H](CCCCN)C(=O)N[C@H](CCCCN)C(=O)N2CCC[C@H]2C(=O)N[C@@H](Cc2ccc(O)cc2)C(=O)N[C@@H](CCCNC(=N)N)C(=O)N[C@@H](CCCNC(=N)N)C(=O)N1)C(=O)O | 678
CCCC[C@H](N)C(=O)N1CCC[C@H]1C(=O)N[C@H](C(=O)N[C@@H](CO)C(=O)N[C@@H](CC(C)C)C(=O)N[C@@H](CO)C(=O)N[C@@H](Cc1ccc(O)cc1)C(=O)N[C@@H](CCCNC(=N)N)C(=O)N[C@@H](CO)C(=O)N[C@@H](C)C(=O)NCCCC[C@H](NC(=O)[C@@H]1CSSC[C@H](NC(=O)[C@H](Cc2ccc3ccccc3c2)NC(=O)[C@H](CCCNC(=N)N)NC(=O)[C@@H](N)CCCNC(=N)N)C(=O)N[C@@H](Cc2ccc(O)cc2)C(=O)N[C@@H](CCCNC(=N)N)C(=O)N[C@@H](CCCCN)C(=O)N[C@H](CCCCN)C(=O)N2CCC[C@H]2C(=O)N[C@@H](Cc2ccc(O)cc2)C(=O)NC(CCCNC(=N)N)C(=O)N[C@@H](CCCNC(=N)N)C(=O)N1)C(=O)O)C(C)C (stereo not given in full) | 267
CC(C)C[C@H](NC(=O)[C@H](CO)NC(=O)[C@@H](NC(=O)[C@H](C)NC(=O)[C@@H](N)CCCCN)C(C)C)C(=O)N[C@@H](CO)C(=O)N[C@@H](Cc1ccc(O)cc1)C(=O)N[C@@H](CCCNC(=N)N)C(=O)N[C@@H](CO)C(=O)N[C@@H](C)C(=O)NCCCC[C@H](NC(=O)[C@@H]1CSSC[C@H](NC(=O)[C@H](Cc2ccc3ccccc3c2)NC(=O)[C@H](CCCNC(=N)N)NC(=O)[C@@H](N)CCCNC(=N)N)C(=O)N[C@@H](Cc2ccc(O)cc2)C(=O)N[C@@H](CCCNC(=N)N)C(=O)N[C@@H](CCCCN)C(=O)N[C@H](CCCCN)C(=O)N2CCC[C@H]2C(=O)N[C@@H](Cc2ccc(O)cc2)C(=O)N[C@@H](CCCNC(=N)N)C(=O)N[C@@H](CCCNC(=N)N)C(=O)N1)C(=O)O | 353

Results, then the compound that gave them:

IC50 [nM] | SMILES
137 | CC(C)C[C@H](NC(=O)[C@H](CO)NC(=O)[C@@H](NC(=O)C1(NC(=O)[C@@H](N)CCCCN)Cc2ccccc2C1)C(C)C)C(=O)N[C@@H](CO)C(=O)N[C@@H](Cc1ccc(O)cc1)C(=O)N[C@@H](CCCNC(=N)N)C(=O)N[C@@H](CO)C(=O)N[C@@H](C)C(=O)NCCCC[C@H](NC(=O)[C@@H]1CSSC[C@H](NC(=O)[C@H](Cc2ccc3ccccc3c2)NC(=O)[C@H](CCCNC(=N)N)NC(=O)[C@@H](N)CCCNC(=N)N)C(=O)N[C@@H](Cc2ccc(O)cc2)C(=O)N[C@@H](CCCNC(=N)N)C(=O)N[C@@H](CCCCN)C(=O)N[C@H](CCCCN)C(=O)N2CCC[C@H]2C(=O)N[C@@H](Cc2ccc(O)cc2)C(=O)N[C@@H](CCCNC(=N)N)C(=O)N[C@@H](CCCNC(=N)N)C(=O)N1)C(=O)O
95 | CC(C)C[C@H](NC(=O)[C@H](CO)NC(=O)[C@@H](N)C(C)C)C(=O)N[C@@H](CO)C(=O)N[C@@H](Cc1ccc(O)cc1)C(=O)N[C@@H](CCCNC(=N)N)C(=O)N[C@@H](CO)C(=O)N[C@@H](C)C(=O)NCCCC[C@H](NC(=O)[C@@H]1CSSC[C@H](NC(=O)[C@H](Cc2ccc3ccccc3c2)NC(=O)[C@H](CCCNC(=N)N)NC(=O)[C@@H](N)CCCNC(=N)N)C(=O)N[C@@H](Cc2ccc(O)cc2)C(=O)N[C@@H](CCCNC(=N)N)C(=O)N[C@@H](CCCCN)C(=O)N[C@H](CCCCN)C(=O)N2CCC[C@H]2C(=O)N[C@@H](Cc2ccc(O)cc2)C(=O)N[C@@H](CCCNC(=N)N)C(=O)N[C@@H](CCCNC(=N)N)C(=O)N1)C(=O)O
127 | CC(C)C[C@H](NC(=O)[C@H](CO)NC(=O)[C@H](C(C)C)N(C)C(=O)[C@@H]1CCCN1C(=O)[C@@H](N)CCCCN)C(=O)N[C@@H](CO)C(=O)N[C@@H](Cc1ccc(O)cc1)C(=O)N[C@@H](CCCNC(=N)N)C(=O)N[C@@H](CO)C(=O)N[C@@H](C)C(=O)NCCCC[C@H](NC(=O)[C@@H]1CSSC[C@H](NC(=O)[C@H](Cc2ccc3ccccc3c2)NC(=O)[C@H](CCCNC(=N)N)NC(=O)[C@@H](N)CCCNC(=N)N)C(=O)N[C@@H](Cc2ccc(O)cc2)C(=O)N[C@@H](CCCNC(=N)N)C(=O)N[C@@H](CCCCN)C(=O)N[C@H](CCCCN)C(=O)N2CCC[C@H]2C(=O)N[C@@H](Cc2ccc(O)cc2)C(=O)N[C@@H](CCCNC(=N)N)C(=O)N[C@@H](CCCNC(=N)N)C(=O)N1)C(=O)O
171 | CC(C)[C@H](NC(=O)[C@@H]1CCCN1C(=O)[C@@H](N)CCCCN)C(=O)N[C@@H](CO)C(=O)N[C@@H](C)C(=O)N[C@@H](CO)C(=O)N[C@@H](Cc1ccc(O)cc1)C(=O)N[C@@H](CCCNC(=N)N)C(=O)N[C@@H](CO)C(=O)N[C@@H](C)C(=O)NCCCC[C@H](NC(=O)[C@@H]1CSSC[C@H](NC(=O)[C@H](Cc2ccc3ccccc3c2)NC(=O)[C@H](CCCNC(=N)N)NC(=O)[C@@H](N)CCCNC(=N)N)C(=O)N[C@@H](Cc2ccc(O)cc2)C(=O)N[C@@H](CCCNC(=N)N)C(=O)N[C@@H](CCCCN)C(=O)N[C@H](CCCCN)C(=O)N2CCC[C@H]2C(=O)N[C@@H](Cc2ccc(O)cc2)C(=O)N[C@@H](CCCNC(=N)N)C(=O)N[C@@H](CCCNC(=N)N)C(=O)N1)C(=O)O
222 | CC(C)C[C@H](NC(=O)[C@H](CO)NC(=O)[C@@H](NC(=O)[C@@H]1Cc2ccccc2CN1C(=O)[C@@H](N)CCCCN)C(C)C)C(=O)N[C@@H](CO)C(=O)N[C@@H](Cc1ccc(O)cc1)C(=O)N[C@@H](CCCNC(=N)N)C(=O)N[C@@H](CO)C(=O)N[C@@H](C)C(=O)NCCCC[C@H](NC(=O)[C@@H]1CSSC[C@H](NC(=O)[C@H](Cc2ccc3ccccc3c2)NC(=O)[C@H](CCCNC(=N)N)NC(=O)[C@@H](N)CCCNC(=N)N)C(=O)N[C@@H](Cc2ccc(O)cc2)C(=O)N[C@@H](CCCNC(=N)N)C(=O)N[C@@H](CCCCN)C(=O)N[C@H](CCCCN)C(=O)N2CCC[C@H]2C(=O)N[C@@H](Cc2ccc(O)cc2)C(=O)N[C@@H](CCCNC(=N)N)C(=O)N[C@@H](CCCNC(=N)N)C(=O)N1)C(=O)O

same assay, conditions: hek293

IC50 [nM] | SMILES
151 | CC(C)C[C@H](NC(=O)[C@H](CO)NC(=O)[C@@H](NC(=O)[C@H]1CCCN1C(=O)[C@@H](N)CCCCN)C(C)C)C(=O)N[C@@H](CO)C(=O)N[C@@H](Cc1ccc(O)cc1)C(=O)N[C@@H](CCCNC(=N)N)C(=O)N[C@@H](CO)C(=O)N[C@@H](C)C(=O)NCCCC[C@H](NC(=O)[C@@H]1CSSC[C@H](NC(=O)[C@H](Cc2ccc3ccccc3c2)NC(=O)[C@H](CCCNC(=N)N)NC(=O)[C@@H](N)CCCNC(=N)N)C(=O)N[C@@H](Cc2ccc(O)cc2)C(=O)N[C@@H](CCCNC(=N)N)C(=O)N[C@@H](CCCCN)C(=O)N[C@H](CCCCN)C(=O)N2CCC[C@H]2C(=O)N[C@@H](Cc2ccc(O)cc2)C(=O)N[C@@H](CCCNC(=N)N)C(=O)N[C@@H](CCCNC(=N)N)C(=O)N1)C(=O)O

target: T1, C-X-C chemokine receptor type 4; assay: Agonist activity at HA-tagged human CXCR4 receptor expressed in HEK293 cells co-transfected with Galphai1-91-RlucII, Gbeta1, and GFP10-G-gamma1 incubated for 7 mins by Galpha1 protein activation-based BRET assay; assay type: cell-based; conditions: not given
How it was run: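 HEK293 cells (3 × 10^6 per 100 mm dish) co-transfected via polyethylenimine with HA-hCXCR4 plus Gαi1-91-RlucII, Gβ1, GFP10-Gγ1; replated at 24 h, 100 000 cells/well. At 48 h, washed in HBSS/0.1% BSA, exposed to ligand 10−12 to 10−5 M for 7 min, then coelenterazine-400A 5 μM final; BRET2 515/400 nm ratio. EC50 (Gαi dissociation) and Emax from three experiments in triplicate.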

EC50 [nM] | Emax [%] | SMILES
61 | 24 | CC(C)C[C@H](NC(=O)[C@H](CO)NC(=O)[C@@H](NC(=O)[C@@H]1CCCN1C(=O)[C@@H](N)CCCCN)C(C)C)C(=O)N[C@@H](CO)C(=O)N[C@@H](Cc1ccc(O)cc1)C(=O)NCCOCCOCCOCCC(=O)NCCCC[C@H](NC(=O)[C@@H]1CSSC[C@H](NC(=O)[C@H](Cc2ccc3ccccc3c2)NC(=O)[C@H](CCCNC(=N)N)NC(=O)[C@@H](N)CCCNC(=N)N)C(=O)N[C@@H](Cc2ccc(O)cc2)C(=O)N[C@@H](CCCNC(=N)N)C(=O)N[C@@H](CCCCN)C(=O)N[C@H](CCCCN)C(=O)N2CCC[C@H]2C(=O)N[C@@H](Cc2ccc(O)cc2)C(=O)N[C@@H](CCCNC(=N)N)C(=O)N[C@@H](CCCNC(=N)N)C(=O)N1)C(=O)O

— ChEMBL document CHEMBL3860039, “Structure-Activity Relationship and Signaling of New Chimeric CXCR4 Agonists” (J Med Chem, 2016)
